Test results published in ChEMBL document CHEMBL3758168, “Hybrid triazoles: Design and synthesis as potential dual inhibitor of growth and efflux inhibition in tuberculosis” (Eur J Med Chem, 2016).
≈ marks a conversion by molar mass, not a printed value.

What was measured:
[1] = system: Mycolicibacterium smegmatis; assay: Anti-tubercular activity against Mycobacterium smegmatis MC2 155 ATCC 700084 after 3 days by microdilution method; type: functional; details: MC2 155 ATCC 700084, 72 h
Procedure, shortened: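 M. smegmatis mc2155 grown in MB7H9 + 10% OADC at 37 °C with shaking to OD600 0.8. Inoculum set to 0.5 McFarland, diluted 1:100, and mixed 1:1 with two-fold serial dilutions in MB7H9. Plates incubated 3 days at 37 °C with growth and sterility controls. MIC taken as the lowest concentration with no visible growth.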

[2] = Cytotoxicity against human MDM assessed as cell viability after 3 days by Alamar blue dye-based fluorocytometric analysis relative to control; details: 72 h
[3] = system: Mycobacterium tuberculosis; assay: Antibacterial activity against Mycobacterium tuberculosis H37Rv ATCC 27294T assessed as isoniazid MIC at 0.25 ug/ml after 7 days by microdilution checkerboard assay; type: functional; details: 168 h
Procedure, shortened: (§1)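 Two-dimensional checkerboard in H37Rv at 10^5 CFU/ml in MB7H9/OADC. Partner drug (amikacin, EtBr, isoniazid, ofloxacin or rifampin) two-fold serially diluted across columns 3-11. Test compound two-fold serially diluted down rows 2-6. Plates incubated 7 days at 37 °C, then MTT added overnight. […] Run in triplicate.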

[4] = system: Mycobacterium tuberculosis; assay: Antibacterial activity against Mycobacterium tuberculosis H37Rv ATCC 27294T assessed as isoniazid MIC at 0.12 ug/ml after 7 days by microdilution checkerboard assay; type: functional; details: 168 h; procedure, shortened: as §1
[5] = system: Mycobacterium tuberculosis; assay: Antibacterial activity against Mycobacterium tuberculosis H37Rv ATCC 27294T assessed as ethidium bromide MIC at 0.12 ug/ml after 7 days by microdilution checkerboard assay; type: functional; details: 168 h; procedure, shortened: as §1
[6] = system: Mycobacterium tuberculosis; assay: Antibacterial activity against Mycobacterium tuberculosis H37Rv ATCC 27294T assessed as ethidium bromide MIC at 0.25 ug/ml after 7 days by microdilution checkerboard assay; type: functional; details: 168 h; procedure, shortened: as §1
[7] = system: Mycobacterium tuberculosis; assay: Antibacterial activity against Mycobacterium tuberculosis H37Rv ATCC 27294T assessed as ethidium bromide MIC at 0.5 ug/ml after 7 days by microdilution checkerboard assay; type: functional; details: 168 h; procedure, shortened: as §1
[8] = system: Mycobacterium tuberculosis; assay: Antibacterial activity against Mycobacterium tuberculosis H37Rv ATCC 27294T assessed as ethidium bromide MIC at 1 ug/ml after 7 days by microdilution checkerboard assay; type: functional; details: 168 h; procedure, shortened: as §1
[9] = system: Mycobacterium tuberculosis; assay: Antibacterial activity against Mycobacterium tuberculosis H37Rv ATCC 27294T assessed as ethidium bromide MIC at 2 ug/ml after 7 days by microdilution checkerboard assay; type: functional; details: 168 h; procedure, shortened: as §1
[10] = system: Mycobacterium tuberculosis; assay: Antibacterial activity against Mycobacterium tuberculosis H37Rv ATCC 27294T assessed as ethidium bromide MIC at 4 ug/ml after 7 days by microdilution checkerboard assay; type: functional; details: 168 h; procedure, shortened: as §1
[11] = system: Mycobacterium tuberculosis; assay: Antibacterial activity against Mycobacterium tuberculosis H37Rv ATCC 27294T assessed as ethidium bromide MIC at 8 ug/ml after 7 days by microdilution checkerboard assay; type: functional; details: 168 h; procedure, shortened: as §1
[12] = system: Mycobacterium tuberculosis; assay: Antibacterial activity against Mycobacterium tuberculosis H37Rv ATCC 27294T assessed as ofloxacin MIC at 0.12 ug/ml after 7 days by microdilution checkerboard assay; type: functional; details: 168 h; procedure, shortened: as §1
[13] = system: Mycobacterium tuberculosis; assay: Antibacterial activity against Mycobacterium tuberculosis H37Rv ATCC 27294T assessed as ofloxacin MIC at 0.25 ug/ml after 7 days by microdilution checkerboard assay; type: functional; details: 168 h; procedure, shortened: as §1
[14] = system: Mycobacterium tuberculosis; assay: Antibacterial activity against Mycobacterium tuberculosis H37Rv ATCC 27294T assessed as ofloxacin MIC at 0.5 ug/ml after 7 days by microdilution checkerboard assay; type: functional; details: 168 h; procedure, shortened: as §1
[15] = system: Mycobacterium tuberculosis; assay: Antibacterial activity against Mycobacterium tuberculosis H37Rv ATCC 27294T assessed as ofloxacin MIC at 1 ug/ml after 7 days by microdilution checkerboard assay; type: functional; details: 168 h; procedure, shortened: as §1
[16] = system: Mycobacterium tuberculosis; assay: Antibacterial activity against Mycobacterium tuberculosis H37Rv ATCC 27294T assessed as ofloxacin MIC at 2 ug/ml after 7 days by microdilution checkerboard assay; type: functional; details: 168 h; procedure, shortened: as §1
[17] = system: Mycobacterium tuberculosis; assay: Antibacterial activity against Mycobacterium tuberculosis H37Rv ATCC 27294T assessed as ofloxacin MIC at 4 ug/ml after 7 days by microdilution checkerboard assay; type: functional; details: 168 h; procedure, shortened: as §1
[18] = system: Mycobacterium tuberculosis; assay: Antibacterial activity against Mycobacterium tuberculosis H37Rv ATCC 27294T assessed as ofloxacin MIC at 8 ug/ml after 7 days by microdilution checkerboard assay; type: functional; details: 168 h; procedure, shortened: as §1
[19] = system: Mycobacterium tuberculosis; assay: Antibacterial activity against Mycobacterium tuberculosis H37Rv ATCC 27294T assessed as amikacin MIC at 0.12 ug/ml after 7 days by microdilution checkerboard assay; type: functional; details: 168 h; procedure, shortened: as §1
[20] = system: Mycobacterium tuberculosis; assay: Antibacterial activity against Mycobacterium tuberculosis H37Rv ATCC 27294T assessed as amikacin MIC at 0.25 ug/ml after 7 days by microdilution checkerboard assay; type: functional; details: 168 h; procedure, shortened: as §1
[21] = system: Mycobacterium tuberculosis; assay: Antibacterial activity against Mycobacterium tuberculosis H37Rv ATCC 27294T assessed as amikacin MIC at 0.5 ug/ml after 7 days by microdilution checkerboard assay; type: functional; details: 168 h; procedure, shortened: as §1
[22] = system: Mycobacterium tuberculosis; assay: Antibacterial activity against Mycobacterium tuberculosis H37Rv ATCC 27294T assessed as amikacin MIC at 1 ug/ml after 7 days by microdilution checkerboard assay; type: functional; details: 168 h; procedure, shortened: as §1
[23] = system: Mycobacterium tuberculosis; assay: Antibacterial activity against Mycobacterium tuberculosis H37Rv ATCC 27294T assessed as amikacin MIC at 2 ug/ml after 7 days by microdilution checkerboard assay; type: functional; details: 168 h; procedure, shortened: as §1
[24] = system: Mycobacterium tuberculosis; assay: Antibacterial activity against Mycobacterium tuberculosis H37Rv ATCC 27294T assessed as amikacin MIC at 4 ug/ml after 7 days by microdilution checkerboard assay; type: functional; details: 168 h; procedure, shortened: as §1
[25] = system: Mycobacterium tuberculosis; assay: Anti-tubercular activity against Mycobacterium tuberculosis H37Rv ATCC 27294T after 7 days by mircodilution method; type: functional; details: 168 h
Procedure, shortened: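 H37Rv grown static in MB7H9 + 10% OADC at 37 °C to OD600 0.8, then diluted to about 10^5 cells/ml. Mixed 1:1 with two-fold serial dilutions in MB7H9/OADC and incubated 7 days at 37 °C. MTT added to final 2.5% and plates incubated overnight. MIC is the lowest concentration with no colour change. Run in triplicate.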

[26] = system: Mycobacterium tuberculosis; assay: Antibacterial activity against Mycobacterium tuberculosis H37Rv ATCC 27294T assessed as isoniazid MIC at 8 ug/ml after 7 days by microdilution checkerboard assay; type: functional; details: 168 h; procedure, shortened: as §1
[27] = system: Mycobacterium tuberculosis; assay: Antibacterial activity against Mycobacterium tuberculosis H37Rv ATCC 27294T assessed as isoniazid MIC at 4 ug/ml after 7 days by microdilution checkerboard; type: functional; details: 168 h; procedure, shortened: as §1
[28] = system: Mycobacterium tuberculosis; assay: Antibacterial activity against Mycobacterium tuberculosis H37Rv ATCC 27294T assessed as isoniazid MIC at 2 ug/ml after 7 days by microdilution checkerboard assay; type: functional; details: 168 h; procedure, shortened: as §1
[29] = system: Mycobacterium tuberculosis; assay: Antibacterial activity against Mycobacterium tuberculosis H37Rv ATCC 27294T assessed as isoniazid MIC at 1 ug/ml after 7 days by microdilution checkerboard assay; type: functional; details: 168 h; procedure, shortened: as §1
[30] = system: Mycobacterium tuberculosis; assay: Antibacterial activity against Mycobacterium tuberculosis H37Rv ATCC 27294T assessed as isoniazid MIC at 0.5 ug/ml after 7 days by microdilution checkerboard assay; type: functional; details: 168 h; procedure, shortened: as §1
[31] = system: Mycobacterium tuberculosis; assay: Antibacterial activity against Mycobacterium tuberculosis H37Rv ATCC 27294T assessed as amikacin MIC at 8 ug/ml after 7 days by microdilution checkerboard assay; type: functional; details: 168 h; procedure, shortened: as §1
[32] = system: Mycobacterium tuberculosis; assay: Antibacterial activity against Mycobacterium tuberculosis H37Rv ATCC 27294T assessed as rifampin MIC at 0.12 ug/ml after 7 days by microdilution checkerboard assay; type: functional; details: 168 h; procedure, shortened: as §1
[33] = system: Mycobacterium tuberculosis; assay: Antibacterial activity against Mycobacterium tuberculosis H37Rv ATCC 27294T assessed as rifampin MIC at 0.25 ug/ml after 7 days by microdilution checkerboard assay; type: functional; details: 168 h; procedure, shortened: as §1
[34] = system: Mycobacterium tuberculosis; assay: Antibacterial activity against Mycobacterium tuberculosis H37Rv ATCC 27294T assessed as rifampin MIC at 0.5 ug/ml after 7 days by microdilution checkerboard assay; type: functional; details: 168 h
Procedure, shortened: (§2)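 M. tuberculosis H37Rv grown in MB7H9 + 10% OADC at 37 °C to OD600 0.8; plates inoculated at 10^5 CFU/ml. Rifampicin two-fold serially diluted across columns, test compound two-fold diluted down rows (two-dimensional checkerboard). Sealed, 37 °C for seven days, then MTT added and incubated overnight. MIC read as no colour change. Triplicate.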

[35] = system: Mycobacterium tuberculosis; assay: Antibacterial activity against Mycobacterium tuberculosis H37Rv ATCC 27294T assessed as rifampin MIC at 1 ug/ml after 7 days by microdilution checkerboard assay; type: functional; details: 168 h; procedure, shortened: as §2
[36] = system: Mycobacterium tuberculosis; assay: Antibacterial activity against Mycobacterium tuberculosis H37Rv ATCC 27294T assessed as rifampin MIC at 2 ug/ml after 7 days by microdilution checkerboard assay; type: functional; details: 168 h; procedure, shortened: as §2
[37] = system: Mycobacterium tuberculosis; assay: Antibacterial activity against Mycobacterium tuberculosis H37Rv ATCC 27294T assessed as rifampin MIC at 4 ug/ml after 7 days by microdilution checkerboard assay; type: functional; details: 168 h; procedure, shortened: as §2
[38] = system: Mycobacterium tuberculosis; assay: Antibacterial activity against Mycobacterium tuberculosis H37Rv ATCC 27294T assessed as rifampin MIC at 8 ug/ml after 7 days by microdilution checkerboard assay; type: functional; details: 168 h; procedure, shortened: as §2

CCCSc1nnc(COc2ccccc2C2=NOC(c3ccc(Cl)cc3Cl)C2)n1NC(C)=O (stereo not drawn)
MIC [1]: 1 µg/mL (≈ 1.92 µM)
IC50 [2]: 128 µg/mL (≈ 245 µM)
MIC [3]: 0.1 µg/mL
MIC [4]: 0.1 µg/mL
MIC [5]: 12.5 µg/mL
MIC [6]: 12.5 µg/mL
MIC [7]: 12.5 µg/mL
MIC [8]: 6.25 µg/mL
MIC [9]: 0.781 µg/mL
MIC [10]: 0.195 µg/mL
MIC [11]: 0.195 µg/mL
MIC [12]: 1 µg/mL
MIC [13]: 1 µg/mL
MIC [14]: 1 µg/mL
MIC [15]: 0.25 µg/mL
MIC [16]: 0.0312 µg/mL
MIC [17]: 0.0156 µg/mL
MIC [18]: 0.0156 µg/mL
MIC [19]: 1 µg/mL
MIC [20]: 1 µg/mL
MIC [21]: 1 µg/mL
MIC [22]: 1 µg/mL
MIC [23]: 0.25 µg/mL
MIC [24]: 0.25 µg/mL
MIC [25]: 4 µg/mL (≈ 7.69 µM)
MIC [26]: 0.78 ng/mL
MIC [27]: 3.12 ng/mL
MIC [28]: 0.0125 µg/mL
MIC [29]: 0.05 µg/mL
MIC [30]: 0.1 µg/mL
MIC [31]: 0.0312 µg/mL
MIC [32]: 0.0625 µg/mL
MIC [33]: 0.0312 µg/mL
MIC [34]: 0.0312 µg/mL
MIC [35]: 0.0156 µg/mL
MIC [36]: 0.0156 µg/mL
MIC [37]: 0.0156 µg/mL
MIC [38]: 0.0156 µg/mL
